Laboratory results taken from ChEMBL document CHEMBL3244396, “Synthesis and antileukemic activity of 5-substituted 2,3-dihydro-6,7-bis(hydroxymethyl)-1H-pyrrolizine diesters” (J Med Chem, 1977).

Assays:
L1210 [1] = experiment: Antileukemic activity against mouse L1210 cells allografted in female BDF1 mouse assessed as change in body weight at 25 mg/kg, ip administered daily for 9 days as Klucel suspension starting 24 hrs after tumor inoculation; type: functional; conditions: route intraperitoneal
In short: (§1)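 Ascitic fluid carrying L1210 cells was inoculated ip. Compound was given ip as a Klucel (hydroxypropylcellulose) suspension in nine daily doses, starting 24 h after inoculation. Body-weight difference (treated minus control) was recorded on day 5. Survival was scored as %T/C of mean survival time.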

Mus musculus [2] = experiment: Toxicity in female CDF1 mouse allografted with mouse P388 cells assessed as animal survival at 200 mg/kg, ip administered daily for 9 days as Klucel suspension starting 24 hrs after tumor inoculation; type: organism-based; parameters: dose 200 mg/kg, route intraperitoneal; conditions: in vivo
In short: (§2)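 P-388 leukemia ascitic fluid inoculated ip. Compound given ip as a suspension in Klucel (hydroxypropylcellulose), once daily for nine doses beginning 24 h post-inoculation. Acute toxicity assessed as toxicity-day survivors per group. Survival was followed up to 30 days, with 30-day survival counted as "cure". Follows NCI screening protocols.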

Mus musculus [3] = experiment: Toxicity in female BDF1 mouse allografted with mouse L1210 cells assessed as animal survival at 25 mg/kg, ip administered daily for 9 days as Klucel suspension starting 24 hrs after tumor inoculation measured on fifth day; type: organism-based; parameters: dose 25 mg/kg, route intraperitoneal; conditions: in vivo
In short: (§3)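 L1210 leukemia passaged as ascitic fluid and inoculated ip. Test agent given ip as a Klucel (hydroxypropylcellulose) suspension, nine daily doses starting 24 h after tumor inoculation. Acute toxicity read as toxicity-day survivors per group (out of 6), recorded on day 5. Animal weight difference T − C was also recorded. Follows NCI screening protocols.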

Mus musculus [4] = experiment: Toxicity in female CDF1 mouse allografted with mouse P388 cells assessed as animal survival at 100 mg/kg, ip administered daily for 9 days as Klucel suspension starting 24 hrs after tumor inoculation; type: organism-based; parameters: dose 100 mg/kg, route intraperitoneal; conditions: in vivo; in short: as §2
P388 [5] = experiment: Antitumor activity against mouse P388 cells allografted in female BDF1 mouse assessed as disease cures by measuring 30-days host survival at 25 mg/kg, ip administered daily for 9 days as Klucel suspension starting 24 hrs after tumor inoculation relative to control; type: functional; conditions: route intraperitoneal
In short: (§4)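 P388 leukemia given as an ascitic fluid cell inoculum, ip, to mice of the strain and sex in each line. Nine daily ip doses were given in a Klucel (hydroxypropylcellulose) suspension, starting 24 h after inoculation. Read-out is median survival time as %T/C, with >125 taken as significant; a "cure" means 30-day survival.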

P388 [6] = experiment: Antitumor activity against mouse P388 cells allografted in female CDF1 mouse assessed as change in body weight at 200 mg/kg, ip administered daily for 9 days as Klucel suspension starting 24 hrs after tumor inoculation; type: functional; conditions: route intraperitoneal
In short: (§5)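 Ascitic fluid carrying P388 cells was inoculated ip. Compound was given ip in nine daily doses, starting 24 h after inoculation, in Klucel (hydroxypropylcellulose) suspension or in saline with Tween-80. Body-weight difference (treated minus control) was recorded on day 5. Survival was scored as %T/C of median survival time, and 30-day survival counted as cure.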

L1210 [7] = experiment: Antileukemic activity against mouse L1210 cells allografted in female BDF1 mouse assessed as host mean survival time at 25 mg/kg, ip administered daily for 9 days as Klucel suspension starting 24 hrs after tumor inoculation relative to control; type: functional; conditions: route intraperitoneal
In short: (§6)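 L1210 leukemia given as an ascitic fluid cell inoculum, ip, to mice of the strain and sex in each line. Test material was given ip for nine daily doses starting 24 h after inoculation, in a Klucel (hydroxypropylcellulose) suspension. Read-out is mean survival time as %T/C versus controls, with >125 taken as significant.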

L1210 [8] = experiment: Antileukemic activity against mouse L1210 cells allografted in female BDF1 mouse assessed as change in body weight at 100 mg/kg, ip administered daily for 9 days as Klucel suspension starting 24 hrs after tumor inoculation; type: functional; conditions: route intraperitoneal; in short: as §1
L1210 [9] = experiment: Antileukemic activity against mouse L1210 cells allografted in female BDF1 mouse assessed as change in body weight at 50 mg/kg, ip administered daily for 9 days as Klucel suspension starting 24 hrs after tumor inoculation; type: functional; conditions: route intraperitoneal; in short: as §1
P388 [10] = experiment: Antitumor activity against mouse P388 cells allografted in female BDF1 mouse assessed as change in body weight at 12.5 mg/kg, ip administered daily for 9 days as Klucel suspension starting 24 hrs after tumor inoculation; type: functional; conditions: route intraperitoneal; in short: as §5
P388 [11] = experiment: Antitumor activity against mouse P388 cells allografted in female CDF1 mouse assessed as change in body weight at 100 mg/kg, ip administered daily for 9 days as Klucel suspension starting 24 hrs after tumor inoculation; type: functional; conditions: route intraperitoneal; in short: as §5
P388 [12] = experiment: Antitumor activity against mouse P388 cells allografted in female CDF1 mouse assessed as disease cures by measuring 30-days host survival at 50 mg/kg, ip administered daily for 9 days as Klucel suspension starting 24 hrs after tumor inoculation relative to control; type: functional; conditions: route intraperitoneal; in short: as §4
P388 [13] = experiment: Antitumor activity against mouse P388 cells allografted in female BDF1 mouse assessed as change in body weight at 25 mg/kg, ip administered daily for 9 days as Klucel suspension starting 24 hrs after tumor inoculation; type: functional; conditions: route intraperitoneal; in short: as §5
L1210 [14] = experiment: Antileukemic activity against mouse L1210 cells allografted in female BDF1 mouse assessed as host mean survival time at 100 mg/kg, ip administered daily for 9 days as Klucel suspension starting 24 hrs after tumor inoculation relative to control; type: functional; conditions: route intraperitoneal; in short: as §6
L1210 [15] = experiment: Antileukemic activity against mouse L1210 cells allografted in female BDF1 mouse assessed as host mean survival time at 200 mg/kg, ip administered daily for 9 days as Klucel suspension starting 24 hrs after tumor inoculation relative to control; type: functional; conditions: route intraperitoneal; in short: as §6
P388 [16] = experiment: Antitumor activity against mouse P388 cells allografted in female CDF1 mouse assessed as change in body weight at 50 mg/kg, ip administered daily for 9 days as Klucel suspension starting 24 hrs after tumor inoculation; type: functional; conditions: route intraperitoneal; in short: as §5
L1210 [17] = experiment: Antileukemic activity against mouse L1210 cells allografted in female BDF1 mouse assessed as change in body weight at 12.5 mg/kg, ip administered daily for 9 days as Klucel suspension starting 24 hrs after tumor inoculation; type: functional; conditions: route intraperitoneal; in short: as §1
Mus musculus [18] = experiment: Toxicity in female BDF1 mouse allografted with mouse P388 cells assessed as animal survival at 12.5 mg/kg, ip administered daily for 9 days as Klucel suspension starting 24 hrs after tumor inoculation; type: organism-based; parameters: dose 12.5 mg/kg, route intraperitoneal; conditions: in vivo; in short: as §2
P388 [19] = experiment: Antitumor activity against mouse P388 cells allografted in female BDF1 mouse assessed as disease cures by measuring 30-days host survival at 12.5 mg/kg, ip administered daily for 9 days as Klucel suspension starting 24 hrs after tumor inoculation relative to control; type: functional; conditions: route intraperitoneal; in short: as §4
Mus musculus [20] = experiment: Toxicity in female CDF1 mouse allografted with mouse P388 cells assessed as animal survival at 50 mg/kg, ip administered daily for 9 days as Klucel suspension starting 24 hrs after tumor inoculation; type: organism-based; parameters: dose 50 mg/kg, route intraperitoneal; conditions: in vivo; in short: as §2
L1210 [21] = experiment: Antileukemic activity against mouse L1210 cells allografted in female BDF1 mouse assessed as host mean survival time at 12.5 mg/kg, ip administered daily for 9 days as Klucel suspension starting 24 hrs after tumor inoculation relative to control; type: functional; conditions: route intraperitoneal; in short: as §6
L1210 [22] = experiment: Antileukemic activity against mouse L1210 cells allografted in female BDF1 mouse assessed as host mean survival time at 50 mg/kg, ip administered daily for 9 days as Klucel suspension starting 24 hrs after tumor inoculation relative to control; type: functional; conditions: route intraperitoneal; in short: as §6
[23] = Cytotoxicity against human 9KB cells treated as ethanol solution; type: functional; conditions: read-out: ED50 (the source's name)
In short: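 Compound applied as an ethanol solution; activity read out as ED50 under the general screening protocol.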

Mus musculus [24] = experiment: Toxicity in female BDF1 mouse allografted with mouse L1210 cells assessed as animal survival at 50 mg/kg, ip administered daily for 9 days as Klucel suspension starting 24 hrs after tumor inoculation measured on fifth day; type: organism-based; parameters: dose 50 mg/kg, route intraperitoneal; conditions: in vivo; in short: as §3
Mus musculus [25] = experiment: Toxicity in female BDF1 mouse allografted with mouse L1210 cells assessed as animal survival at 12.5 mg/kg, ip administered daily for 9 days as Klucel suspension starting 24 hrs after tumor inoculation measured on fifth day; type: organism-based; parameters: dose 12.5 mg/kg, route intraperitoneal; conditions: in vivo
In short: (§7)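 Female BDF1 mice bearing ip ascitic L1210 inoculum got nine daily ip doses in a Klucel suspension, starting 24 h after tumor inoculation. Toxicity was scored as toxicity-day survivors out of the group, recorded on the fifth day. Animal weight difference (T − C) was also tabulated.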

L1210 [26] = experiment: Antileukemic activity against mouse L1210 cells allografted in female BDF1 mouse assessed as change in body weight at 200 mg/kg, ip administered daily for 9 days as Klucel suspension starting 24 hrs after tumor inoculation; type: functional; conditions: route intraperitoneal; in short: as §1
Mus musculus [27] = experiment: Toxicity in female BDF1 mouse allografted with mouse P388 cells assessed as animal survival at 25 mg/kg, ip administered daily for 9 days as Klucel suspension starting 24 hrs after tumor inoculation; type: organism-based; parameters: dose 25 mg/kg, route intraperitoneal; conditions: in vivo; in short: as §2
P388 [28] = experiment: Antitumor activity against mouse P388 cells allografted in female CDF1 mouse assessed as disease cures by measuring 30-days host survival at 100 mg/kg, ip administered daily for 9 days as Klucel suspension starting 24 hrs after tumor inoculation relative to control; type: functional; conditions: route intraperitoneal; in short: as §4
Mus musculus [29] = experiment: Toxicity in female BDF1 mouse allografted with mouse L1210 cells assessed as animal survival at 100 mg/kg, ip administered daily for 9 days as Klucel suspension starting 24 hrs after tumor inoculation measured on fifth day; type: organism-based; parameters: dose 100 mg/kg, route intraperitoneal; conditions: in vivo; in short: as §7

CC(=O)OCc1c(COC(C)=O)c(-c2ccc(Cl)cc2)n2c1CCC2
Activity (L1210 [1]): 0.6 g
Activity (Mus musculus [2]): Toxic
Activity (Mus musculus [3]): Non-toxic
Activity (Mus musculus [4]): Non-toxic
T/C (P388 [5]): 123%
Activity (P388 [6]): 0.5 g
T/C (L1210 [7]): 102%
Activity (L1210 [8]): -3.8 g
Activity (L1210 [9]): -1.8 g
Activity (P388 [10]): -0.6 g
Activity (P388 [11]): -3.3 g
T/C (P388 [12]): 118%
Activity (P388 [13]): -0.2 g
T/C (L1210 [14]): 76%
T/C (L1210 [15]): 64%
Activity (P388 [16]): -1.9 g
Activity (L1210 [17]): 0.7 g
Activity (Mus musculus [18]): Non-toxic
T/C (P388 [19]): 119%
Activity (Mus musculus [20]): Non-toxic
T/C (L1210 [21]): 95%
T/C (L1210 [22]): 117%
EC50 [23]: > 2.8 µg/mL
Activity (Mus musculus [24]): Non-toxic
Activity (Mus musculus [25]): Non-toxic
Activity (L1210 [26]): -3.8 g
Activity (Mus musculus [27]): Non-toxic
T/C (P388 [28]): 66%
Activity (Mus musculus [29]): Non-toxic
